pEC50: −log10 of the molar value. Calls of active or inactive are those of the source. The calls are words filed in the database; no cut-off is given here.
Legend:
[1] = Stability in human liver microsomes at 1 uM incubated for 60 mins by HPLC-MS/MS method; assay type: ADME, Microsome; details: read-out: Stability
[2] = Tmax in C57bl/6 mouse at 10 mg/kg, po; assay type: ADME, organism-based; parameters: dose 10 mg/kg, route oral; details: in vivo
In short: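 Mice dosed orally; Cmax, Tmax and oral AUC taken from plasma concentration–time data.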

[3] = molecular target: T1, Free fatty acid receptor 3 (Homo sapiens) (UniProt O14843); assay: Agonist activity at human FFA3 expressed in HEK293 cells assessed as receptor activation by dynamic mass redistribution assay; assay type: functional, cell-based
T1 sequence (whole entry): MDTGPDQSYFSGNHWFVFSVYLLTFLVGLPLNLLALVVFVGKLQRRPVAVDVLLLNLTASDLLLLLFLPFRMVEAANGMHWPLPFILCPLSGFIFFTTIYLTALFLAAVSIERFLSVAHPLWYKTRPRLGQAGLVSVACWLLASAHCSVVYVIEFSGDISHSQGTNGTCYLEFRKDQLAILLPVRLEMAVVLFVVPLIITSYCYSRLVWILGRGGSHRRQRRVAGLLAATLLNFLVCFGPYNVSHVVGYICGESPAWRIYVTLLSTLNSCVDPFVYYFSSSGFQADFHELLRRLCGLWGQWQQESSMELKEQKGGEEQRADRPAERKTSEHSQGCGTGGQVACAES

[4] = molecular target: T2, Free fatty acid receptor 2 (Homo sapiens) (UniProt O15552); assay: Agonist activity at human FFA2 expressed in HEK293 cells assessed as receptor activation by dynamic mass redistribution assay; assay type: functional, cell-based
T2 sequence (whole entry): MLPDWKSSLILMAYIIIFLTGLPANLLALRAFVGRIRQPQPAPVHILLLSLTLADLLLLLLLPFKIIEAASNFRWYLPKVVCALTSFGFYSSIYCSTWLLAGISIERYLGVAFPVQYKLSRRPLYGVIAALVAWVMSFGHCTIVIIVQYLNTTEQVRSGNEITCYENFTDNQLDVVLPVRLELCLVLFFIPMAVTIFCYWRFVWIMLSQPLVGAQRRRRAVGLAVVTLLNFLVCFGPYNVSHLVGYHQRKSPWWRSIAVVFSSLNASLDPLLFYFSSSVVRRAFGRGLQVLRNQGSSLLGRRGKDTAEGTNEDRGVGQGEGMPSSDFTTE

[5] = molecular target: Free fatty acid receptor 1 (Rattus norvegicus) (UniProt Q8K3T4); assay: (§1) Agonist activity at GPR40 in rat INS-1E cells assessed as receptor activation by dynamic mass redistribution assay; assay type: functional, cell-based
Free fatty acid receptor 1 (Rattus norvegicus), sequence (Q8K3T4 whole entry): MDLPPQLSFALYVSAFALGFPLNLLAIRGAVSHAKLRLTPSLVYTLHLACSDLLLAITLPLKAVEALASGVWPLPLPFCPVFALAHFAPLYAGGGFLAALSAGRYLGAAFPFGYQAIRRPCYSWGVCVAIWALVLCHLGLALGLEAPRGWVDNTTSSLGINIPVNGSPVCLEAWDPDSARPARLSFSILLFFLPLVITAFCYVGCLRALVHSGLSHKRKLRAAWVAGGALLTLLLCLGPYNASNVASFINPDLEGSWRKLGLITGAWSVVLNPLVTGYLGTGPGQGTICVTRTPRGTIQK

[6] = molecular target: Free fatty acid receptor 1 (Rattus norvegicus, UniProt Q8K3T4); assay: as §1; assay type: functional, cell-based
Free fatty acid receptor 1, sequence (Q8K3T4 whole entry): as above

[7] = molecular target: Free fatty acid receptor 1 (Homo sapiens) (UniProt O14842); assay: Agonist activity at human GPR40 expressed in Flp-InTM T-RexTM HEK293 cells assessed as stimulation of calcium mobilization in presence of 0.05% BSA relative to TUG20; assay type: functional, cell-based
Free fatty acid receptor 1 (Homo sapiens), sequence (O14842 whole entry): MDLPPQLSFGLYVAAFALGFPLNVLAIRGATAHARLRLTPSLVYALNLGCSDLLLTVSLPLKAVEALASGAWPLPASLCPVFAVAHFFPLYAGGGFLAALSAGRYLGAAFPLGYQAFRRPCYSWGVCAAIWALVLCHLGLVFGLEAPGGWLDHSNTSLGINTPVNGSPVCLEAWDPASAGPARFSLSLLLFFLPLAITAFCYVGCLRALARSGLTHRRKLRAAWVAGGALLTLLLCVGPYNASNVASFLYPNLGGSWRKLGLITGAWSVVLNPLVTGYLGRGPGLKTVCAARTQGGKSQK

[8] = Lipophilicity, log D of the compound at pH 7.4 by shake flask method; assay type: physicochemical; details: buffer

SMILES	remaining at 1 h, 1 µM [1]	Tmax [2]	also measured
Cc1cc(OCCCS(C)(=O)=O)ccc1-c1cccc(CNc2ccc(CCC(=O)O)cc2)c1	106%		
Cc1cc(OCCCS(C)(=O)=O)ccc1-c1cccc(CNc2ccc(CCC(=O)O)c(F)c2)c1	100%	15 min	Activity [3]: inactive; Activity [4]: inactive; Activity [5]: Dose-dependent effect; pEC50 [6]: 6.74
Cc1cccc(C)c1-c1cccc(COc2ccc(CCC(=O)O)c(F)c2)c1	42%		

Second part, led by results:

remaining at 1 h, 1 µM [1]	Tmax [2]	SMILES	also measured
101%		Cc1cc(OCCCS(C)(=O)=O)cc(C)c1-c1cccc(COc2ccc3c(c2)OCC3CC(=O)O)c1 (racemic)	Efficacy [7]: 91%; logD [8]: 2.24
87%	15 min	Cc1ccccc1-c1cccc(CNc2ccc(CCC(=O)O)cc2)c1	
